“And” between values parts separate entries of the source, which are not always exact repeats. Equal entries are not always repeated.
Tests used:
Mus musculus [1] = assay: Antimalarial effect against trophozoite-induced Plasmodium berghei in mice (Mus musculus) after subcutaneous administration dose of 40 mg/kg; assay type: functional
Mus musculus [2] = assay: Antimalarial effect against trophozoite-induced Plasmodium berghei in mice (Mus musculus) after subcutaneous administration dose of 20 mg/kg; assay type: functional
Mus musculus [3] = assay: Antimalarial effect against trophozoite-induced Plasmodium berghei in mice (Mus musculus) after subcutaneous administration dose of 320 mg/kg; assay type: functional
Mus musculus [4] = assay: Antimalarial effect against trophozoite-induced Plasmodium berghei in mice (Mus musculus) after subcutaneous administration dose of 160 mg/kg; assay type: functional
Mus musculus [5] = assay: Antimalarial effect against trophozoite-induced Plasmodium berghei in mice (Mus musculus) after subcutaneous administration dose of 10 mg/kg; assay type: functional
Mus musculus [6] = organism: Mus musculus; assay: Daily dose required for 90% parasitaemia in trophozoite induced Plasmodium berghei in 21 mice; assay type: functional
Method in brief: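 Oral suppressive test in mice against a normal drug-sensitive P. berghei strain. Drug given continuously in the diet for six consecutive days, with doses as free base equivalent. SD90 is the daily dose (mg/kg) giving 90% suppression of parasitemia versus control mice, estimated graphically on semilog paper.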

Mus musculus [7] = assay: Antimalarial effect against trophozoite-induced Plasmodium berghei in mice (Mus musculus) after subcutaneous administration dose of 640 mg/kg; assay type: functional
L1210 = assay: Molar concentration required to reduce the number of L1210 cells by 50% after incubation for 2 days; assay type: functional, Mus musculus; conditions: read-out: ID50 (the source's name)
Method in brief: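 L1210 leukemia cells in tissue culture exposed to drug for 2 days. ID50 is the molar concentration that reduces L1210 cell number by 50%. Mithramycin is the reference drug.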

Plasmodium berghei [8] = assay: Antimalarial effect against trophozoite-induced Plasmodium berghei in mice (Mus musculus) at 20 mg/kg subcutaneous dose; assay type: functional; conditions: 20 mg/kg
Mus musculus [9] = assay: Antimalarial effect against trophozoite-induced Plasmodium berghei in mice (Mus musculus) after subcutaneous administration dose of 160 mg/kg; 3 survived after 60 days of postinfection; assay type: functional
Mus musculus [10] = assay: Antimalarial effect against trophozoite-induced Plasmodium berghei in mice (Mus musculus) after subcutaneous administration dose of 160 mg/kg; 4 survived after 60 days of post infection; assay type: functional
Plasmodium berghei [11] = assay: Antimalarial effect against trophozoite-induced Plasmodium berghei in mice (Mus musculus) after subcutaneous dose of 10 mg/kg; assay type: functional; conditions: 10 mg/kg
Plasmodium berghei [12] = assay: Antimalarial effect against trophozoite-induced Plasmodium berghei in mice (Mus musculus) at 40 mg/kg subcutaneous dose; assay type: functional; conditions: 40 mg/kg
Plasmodium berghei [13] = assay: Antimalarial effect against trophozoite-induced Plasmodium berghei in mice (Mus musculus) at 5 mg/kg subcutaneous dose; assay type: functional
Plasmodium berghei [14] = assay: Antimalarial effect against trophozoite-induced Plasmodium berghei in mice (Mus musculus) at 80 mg/kg subcutaneous dose; assay type: functional; conditions: 80 mg/kg
Mus musculus [15] = assay: Antimalarial effect against trophozoite-induced Plasmodium berghei in mice (Mus musculus) after subcutaneous administration dose of 2.5 mg/kg; assay type: functional
Mus musculus [16] = assay: Antimalarial effect against trophozoite-induced Plasmodium berghei in mice (Mus musculus) after subcutaneous administration dose of 10 mg/kg; 1 survived after 60 days of post infection; assay type: functional
Mus musculus [17] = assay: Antimalarial effect against trophozoite-induced Plasmodium berghei in mice (Mus musculus) after subcutaneous administration dose of 20 mg/kg; 4 survived after 60 days of postinfection; assay type: functional

## CC(=O)O.Nc1nc(N)c2cc(CNc3cc(Cl)cc(Cl)c3)ccc2n1.O.O
Mus musculus [1]
  Delta MST: 0.7 days
Mus musculus [2]
  Delta MST: 0.3 days
Mus musculus [3]
  Delta MST: 12.9 days and 6.9 days
Mus musculus [4]
  Delta MST: 6.9 days and 4.7 days
Mus musculus [5]
  Delta MST: 0.3 days
Mus musculus [6]
  SD90: 51 mg/kg/day
Mus musculus [7]
  Delta MST: 13.7 days
L1210; Mus musculus, L1210, 48 h
  IC50: 120 nM
L1210
  IC50: 74 nM

## CC(=O)O.Nc1nc(N)c2cc(CN(N=O)c3ccc(Cl)c(Cl)c3)ccc2n1.O
Plasmodium berghei [8]
  Delta MST: 6.7 days and 6.8 days
Mus musculus [9]
  Delta MST: 28.7 days
Mus musculus [10]
  Delta MST: 22.8 days
Plasmodium berghei [11]
  Delta MST: 3.7 days and 4 days
Plasmodium berghei [12]
  Delta MST: 9.9 days and 9.8 days
Plasmodium berghei [13]
  Delta MST: 2 days
Mus musculus [6]
  SD90: 0.25 mg/kg/day
Plasmodium berghei [14]
  Delta MST: 12.3 days and 12 days
L1210; Mus musculus, L1210, 48 h
  IC50: 40 nM
L1210
  IC50: 70 nM

## Cc1c(CN(N=O)c2ccc(Cl)c(Cl)c2)ccc2nc(N)nc(N)c12
Mus musculus [15]
  Delta MST: 4.1 days
Mus musculus [16]
  Delta MST: 12 days and 11.9 days
Mus musculus [17]
  Delta MST: 21.7 days and 24.9 days
Plasmodium berghei [13]; 5 mg/kg
  Delta MST: 9.9 days and 10.5 days
Mus musculus [6]
  SD90: 1.15 mg/kg/day
L1210; Mus musculus, L1210, 48 h
  IC50: 70 nM
L1210
  IC50: 100 nM

— ChEMBL document CHEMBL1122415, “Folate antagonists. 20. Synthesis and antitumor and antimalarial properties of trimetrexate and related 6-[(phenylamino)methyl]-2,4-quinazolinediamines” (1983)
